# High-throughput results (PubChem)
# V1aR counter = activates human V1a receptor in oxytocin agonist counter-screen | activation, % at 3 µM | 0.25% of 320,000 active | CHO-V1R cells, Fluo-8 calcium fluorescence, agonist mode; 0% DMSO, 100% 3 nM vasopressin;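 active means activation above the mean activation of all tested compounds plus 3 SD, per screening run, cut at about 20% in these data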;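 further: signal is peak over basal fluorescence ratio across a 100 second FLIPR read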
# TAAR1 agonist = agonists of human TAAR1. Q96RJ0. CHO RD-HGA16 TAAR1, Fluo-8 calcium fluorescence; vehicle wells 0%, saturating PEA agonist 100%. activation, % at 3 µM. 0.99% of 360,000 active. AID 624467;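 active means activation above the mean activation of all test compounds in the run plus 3 SD, cut at about 38% in these data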
#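 Assay system – CHO-derived RD-HGA16 cells with stable Gα16 and human TAAR1 · Compound dosing – one-point dosing at 3 µM (nominal) · Incubation – 17-24 h seeding, 75 min 37 °C dye, 30 min RT · Measured by – kinetic Fluo-8 calcium fluorescence · Control set – DMSO vehicle as 0%, PEA at EC100 as 100% · Repeats – single well for each compound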
# OXTR potentiate = potentiators of human oxytocin receptor; AID 2445; CHO-OTR cells, Fluo-8 calcium fluorescence, potentiator mode; 0% = oxytocin EC15, 100% = EC100; activation, % at 3 µM; 0.061% of 320,000 active;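 active means activation above that plate's cutoff, the mean activation of tested compounds plus 3 SD, cut at about 6.6% in these data, passing the limit was not always enough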;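 further: 100% uses oxytocin at 75 nM as the full agonist control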
# Target sequence (P30559 whole entry, looked up): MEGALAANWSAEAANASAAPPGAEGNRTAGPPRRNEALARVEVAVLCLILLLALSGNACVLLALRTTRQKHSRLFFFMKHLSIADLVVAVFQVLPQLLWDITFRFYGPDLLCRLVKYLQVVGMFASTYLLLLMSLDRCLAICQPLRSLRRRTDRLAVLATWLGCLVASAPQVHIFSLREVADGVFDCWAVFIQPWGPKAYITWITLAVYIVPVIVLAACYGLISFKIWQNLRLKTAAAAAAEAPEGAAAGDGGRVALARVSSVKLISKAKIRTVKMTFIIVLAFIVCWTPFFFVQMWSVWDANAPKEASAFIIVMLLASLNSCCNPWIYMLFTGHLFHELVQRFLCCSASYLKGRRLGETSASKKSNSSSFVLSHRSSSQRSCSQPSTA
#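 test system = CHO-OTR cells, human receptor | compound = single-point 3.0 µM | schedule = 6 min compound pre-incubation at room temperature, 100 s kinetic read | signal = Fluo-8 no-wash calcium dye fluorescence, excitation 470-495 nm, emission 515-575 nm | repeats = single well per compound, singlicate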
# TAAR1 antag = human TAAR1 antagonism; CHO RD-HGA16 TAAR1, Fluo-8 calcium fluorescence, antagonist; inhibition, % at 3 µM; 1.5% of 360,000 active; AID 624466;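 active means inhibition above a per-plate cutoff, the mean inhibition of test compounds on that plate plus 3 SD, cut at about 49% in these data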;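 further: 0% = DMSO plus EC80 beta-PEA response and 100% = DMSO alone without agonist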
#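 Test system – hTAAR1-expressing CHO RD-HGA16 cells, Gα16-coupled · Also added – β-PEA at EC80 concentration, post-compound challenge · Compound – 3 µM, single point · Incubation – dye loading 75 min at 37 °C, then 30 min room temperature · Measured by – Fluo-8 intracellular calcium dye fluorescence, real-time kinetic reads · Benchmarks – vehicle and agonist controls · Replicates – singlicate, one well per test compound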
# OXTR ag = activates the human oxytocin receptor | 0.32% of 320,000 active | activation, % at 3 µM | CHO-OTR cells, Fluo-8 calcium fluorescence; normalized: DMSO 0%, oxytocin 100% | P30559;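 active means activation above the mean of all tested compounds plus 3 SD, cutoff set per screening run, cut at about 20% in these data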;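 further: peak over basal fluorescence ratio from a 100 s FLIPR kinetic read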
# OXTR agonist cf = confirmation of human oxytocin receptor agonists | shares compounds with OXTR ag | CHO-OTR cells, Fluo-8 calcium fluorescence, agonist | activation, % at 3 µM | 20% of 390 active | AID 434963;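 active means mean activation above about 20% derived from the earlier single-dose screen, limit read from the data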;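 further: peak over minimum fluorescence ratio per well during a 100 second FLIPR read; 0% = DMSO alone and 100% = oxytocin high control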
# V1R ag counter 3x = activates V1a receptor in oxytocin agonist counter-screen; shares compounds with OXTR ag; CHO-V1R cells, Fluo-8 calcium fluorescence; activation, % at 3 µM; 10% of 390 active; AID 434991;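 active means mean activation over triplicate exceeds the hit threshold set in the earlier primary screen, cut at about 20% in these data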;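 further: peak over basal fluorescence ratio within a 100 second read; 0% = DMSO alone and 100% = 3 nM vasopressin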
# The depositor's hits bear a star; . = no result given; ! = a repeat was not active. Only some compounds are listed: those with a hit (about 2.3% of all), similar ones and a draw of the others.
SMILES,V1aR counter,TAAR1 agonist,OXTR potentiate,TAAR1 antag,OXTR ag,OXTR agonist cf,V1R ag counter 3x
Clc1ccc(-c2cc(C3CCNCC3)[nH]n2)cc1,2,4,1,18,1,.,.
COCC(=O)Nc1ccc2c(c1)[C@H]1C[C@@H](CC(=O)NCC3CC3)O[C@H](CO)[C@H]1O2,.,0,.,-1,.,.,.
COC(=O)N[C@H]1CC=C[C@@H]1Cc1cccc(Oc2ccccc2)c1,.,2,.,-19,.,.,.
Cc1cc(C)nc(/N=C(\N)Nc2ccc(-c3ccccc3)cc2)n1,16,58*,-17,64*,23*,14,18
O=C(NCCc1ccccc1)C1(S(=O)(=O)c2ccc(Cl)cc2)CC1,-1,0,-8,-6,-2,.,.
COc1ccc(CC2(CO)CCN(CC3=Cc4cc(Cl)ccc4OC3)CC2)cc1,19,17,-33,11,23*,14,12
Cc1ccn2c(=O)nc(SCC(=O)NC3CCCC3)nc2c1,-1,9,-1,-28,0,.,.
Cc1ccc(C(O)c2ncc(-c3ccc4ccccc4c3)[nH]2)c(C)c1 (stereo not drawn),.,1,.,-9,.,.,.
Cc1ccc(N/N=C(\C#N)C(N)=S)c(C)c1,11,9,-12,5,24*,7,6
C[C@@H]1CN([C@H](C)CO)C(=O)CCCn2nncc2CO[C@@H]1CN(C)S(=O)(=O)c1ccc(F)cc1,.,1,.,-13,.,.,.
Cc1[nH]n(-c2ccccc2)c(=O)c1C(c1cccc([N+](=O)[O-])c1)c1c(C)[nH]n(-c2ccccc2)c1=O,10,14,-12,46,24*,8,8
COC(=O)c1cccc(F)c1C(=O)c1cccc2ccccc12,.,6,.,8,.,.,.
CC(=NNC(=O)c1ccncc1)c1ccccc1O,.,2,.,2,.,.,.
NC(=O)c1cc(S(=O)(=O)NCc2ccc(F)cc2)cs1,1,2,-6,-15,20*,0,0
COc1ccc(CN(C)C(=O)c2ccc(NS(=O)(=O)c3ccc(F)cc3)cc2)c(OC)c1,4,2,-11,-10,0,.,.
N#Cc1cccc(NC(=O)COC(=O)c2cc(S(=O)(=O)Nc3ccccc3Cl)ccc2O)c1,15,8,-10,28,20*,11,11
Cc1nc2ccccc2c(=O)n1CCc1ccccc1,0,4,1,5,-1,.,.
Cc1c(NC(=O)Nc2ccc(Cl)cc2)c(=O)n(-c2ccccc2)n1C,1,6,4,3,0,.,.
COc1cccc(NS(=O)(=O)c2cc(C)sc2C)c1,1,10,-16,4,0,.,.
Cc1ccc(-c2noc(CCC(=O)NCCc3ccccc3Cl)n2)cc1,5,.,-16,.,20*,-1,0
CC1CCN(C(=O)c2[nH]cnc2C(=O)Nc2ccccc2F)CC1,.,4,.,-5,.,.,.
O=C(Nc1ncc([N+](=O)[O-])s1)c1cccs1,12,7,-22,-9,21*!,10,11
Oc1ccc(CCc2ccccn2)cc1,.,4,.,-10,.,.,.
Cc1ccc(C2(C)NC(=O)N(CC(=O)N3CCc4ccccc43)C2=O)cc1 (stereo not drawn),16,34,-11,-10,20*,14,13
CCOc1ccc(Nc2nc(NCC3CCCO3)c3ccccc3n2)cc1 (stereo not drawn),9,22,-26,8,20*,0,3
CCOc1cccc(/C=C2\NC(=S)N(c3ccccc3)C2=O)c1O,12,10,-24,5,24*,8,10
COc1ccc2nc(NC(=O)c3ccccc3O)sc2c1,16,8,-25,9,20*,11,9
